Results reported in ChEMBL document CHEMBL4765247, “Novel mouse GABA uptake inhibitors with enhanced inhibitory activity toward mGAT3/4 and their effect on pain threshold in mice” (Eur J Med Chem, 2020).

Legend:
[1] = biological target: T1, Sodium- and chloride-dependent GABA transporter 1 (Mus musculus, UniProt P31648); test: Inhibition of mouse GTA 1 receptor
GABA transporter 4 [2] = biological target: T2, GABA transporter 4 (Mus musculus, UniProt P31650); test: Inhibition of mouse GTA4 receptor
T2 sequence (P31650 whole entry): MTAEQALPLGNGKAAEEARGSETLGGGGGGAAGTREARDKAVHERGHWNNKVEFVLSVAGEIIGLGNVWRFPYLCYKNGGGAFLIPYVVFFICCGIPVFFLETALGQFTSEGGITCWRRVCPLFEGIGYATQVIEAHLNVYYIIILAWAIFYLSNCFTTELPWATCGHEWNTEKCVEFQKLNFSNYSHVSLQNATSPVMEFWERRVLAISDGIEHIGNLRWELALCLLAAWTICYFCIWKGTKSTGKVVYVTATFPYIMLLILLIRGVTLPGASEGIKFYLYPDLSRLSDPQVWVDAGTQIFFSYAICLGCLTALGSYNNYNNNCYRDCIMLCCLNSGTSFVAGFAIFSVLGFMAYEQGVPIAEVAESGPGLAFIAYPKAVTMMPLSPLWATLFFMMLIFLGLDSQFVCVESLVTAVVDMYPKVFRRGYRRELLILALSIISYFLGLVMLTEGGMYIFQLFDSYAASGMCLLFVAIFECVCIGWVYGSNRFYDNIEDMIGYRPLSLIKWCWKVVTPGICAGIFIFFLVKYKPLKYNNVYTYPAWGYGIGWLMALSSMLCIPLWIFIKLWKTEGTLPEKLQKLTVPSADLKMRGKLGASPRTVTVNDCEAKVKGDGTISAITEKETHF

GABA transporter 3 = biological target: T3, GABA transporter 3 (Mus musculus, UniProt P31649); test: Inhibition of mouse GTA 3 receptor
T3 sequence (P31649 whole entry): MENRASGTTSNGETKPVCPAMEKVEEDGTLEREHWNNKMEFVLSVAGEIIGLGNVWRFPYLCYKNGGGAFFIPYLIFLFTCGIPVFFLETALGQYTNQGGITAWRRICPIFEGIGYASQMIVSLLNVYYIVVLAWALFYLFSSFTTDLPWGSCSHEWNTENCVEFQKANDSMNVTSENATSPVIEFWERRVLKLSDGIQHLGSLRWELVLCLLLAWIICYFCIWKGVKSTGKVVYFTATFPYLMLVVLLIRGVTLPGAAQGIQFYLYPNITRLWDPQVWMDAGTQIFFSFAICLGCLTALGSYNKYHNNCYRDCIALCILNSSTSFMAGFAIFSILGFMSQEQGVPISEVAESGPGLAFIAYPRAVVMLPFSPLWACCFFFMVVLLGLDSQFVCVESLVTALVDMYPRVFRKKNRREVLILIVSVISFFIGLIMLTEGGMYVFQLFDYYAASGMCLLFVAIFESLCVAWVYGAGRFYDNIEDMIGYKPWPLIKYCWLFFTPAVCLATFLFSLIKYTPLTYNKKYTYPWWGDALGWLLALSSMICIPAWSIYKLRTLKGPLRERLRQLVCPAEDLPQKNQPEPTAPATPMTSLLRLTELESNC

GABA transporter 4 [3] = biological target: T2, GABA transporter 4; test: Inhibition of mouse GAT4 expressed in HEK293 cell line assessed as inhibition of [3H]GABA uptake measured after 35 mins by liquid scintillation method; format: cell-based
How it was run: (§1)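 Otherwise, the remaining uptake at 100 µM is reported as a percentage. Values without SEM come from a single triplicate experiment.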

[4] = biological target: Sodium- and chloride-dependent GABA transporter 1 (Mus musculus) (UniProt P31648); test: Displacement of [3H]NO711 from mouse GAT1 expressed in HEK293 cells at 100 uM measured after 40 mins of incubation by LC-ESI-MS-MS method; format: cell-based; conditions: in the assay text read “NO711” for “[3H]NO711”
How it was run: (§2)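 Competitive MS Binding Assay for mGAT1 using NO-711 as a nonlabeled marker, quantified by LC–ESI–MS–MS. Compounds were screened at 100 µM. […] Otherwise, the percentage of remaining binding at 100 µM is given.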

[5] = biological target: T1, Sodium- and chloride-dependent GABA transporter 1; test: Inhibition of mouse GAT1 expressed in HEK293 cell line assessed as inhibition of [3H]GABA uptake measured after 35 mins by liquid scintillation method; format: cell-based; how it was run: as §1
[6] = Lipophilicity, logP of the compound by UPLC-MS method; format: physicochemical; conditions: octanol/water
How it was run: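 LogP measured by UPLC on a BEH C18 column (2.1 × 100 mm, 1.7 µm, with C18 pre-column) coupled to an ESI tandem quadrupole MS. The method was calibrated with reference compounds of established logP values.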

[7] = biological target: T1, Sodium- and chloride-dependent GABA transporter 1; test: Displacement of [3H]NO711 from mouse GAT1 expressed in HEK293 cells measured after 40 mins of incubation by LC-ESI-MS-MS method; format: cell-based; conditions: in the assay text read “unlabelled NO711” for “[3H]NO711”; how it was run: as §2
[8] = biological target: Sodium- and chloride-dependent GABA transporter 1 (Mus musculus) (UniProt P31648); test: Inhibition of mouse GAT1 expressed in HEK293 cell line assessed as inhibition of [3H]GABA uptake at 100 uM measured after 35 mins by liquid scintillation method; values are per cent of control

Row | Structure (SMILES) | IC50 (GABA transporter 4 [3]) [µM] | residual activity [4] [%] | IC50 [5] [µM] | logP ([6]; read-out: logP) | also measured
1 | NCCC(=O)O [BETA-ALANINE] | – | – | – | – | IC50 [1]: 2950 µM; IC50 (GABA transporter 4 [2]): 110 µM; IC50 (GABA transporter 3): 66.1 µM
2 | CC(=O)NCCC(C(=O)NCc1ccccc1Cl)N(C)CCC=C(c1sccc1C)c1sccc1C (stereo unspecified) | 6.17 | 68 | 8.71 | 6.46 | –
3 | Cc1ccsc1C(=CCCN(C)C(CCO)C(=O)NCc1ccc(Cl)cc1)c1sccc1C (stereo unspecified) | 7.41 | 81 | 9.33 | 6.38 | –
4 | Cc1ccsc1C(=CCCN(C)C(CCN)C(=O)NCc1ccccc1)c1sccc1C (stereo unspecified) | 6.61 | – | 11.5 | 5.5 | Ki [7]: 24.5 µM
5 | Cc1ccsc1C(=CCCN(C)C(CC(C)O)C(=O)NCc1ccccc1)c1sccc1C (racemic; form 1) [listing 1 of 2 here] | 3.89 | – | 13.2 | 5.64 | –
6 | Cc1ccsc1C(=CCCN(C)C(CO)C(=O)NCc1ccccc1)c1sccc1C (stereo unspecified) | 20.9 | 46 | 35.5 | 6.26 | –
7 | Cc1ccsc1C(=CCCN(C)C(CCN)C(=O)NCc1ccccc1Cl)c1sccc1C (stereo unspecified) | 5.62 | – | 7.59 | 6.11 | Ki [7]: 11.7 µM
8 | Cc1ccc(CNC(=O)C(CCN)N(C)CCC=C(c2sccc2C)c2sccc2C)cc1 (stereo unspecified) | 6.92 | – | 11.5 | 6.61 | Ki [7]: 18.2 µM
9 | Cc1ccsc1C(=CCCN(C)C(CCO)C(=O)NCc1ccc(F)cc1)c1sccc1C (stereo unspecified) | 11 | 70 | 15.5 | 5.87 | –
10 | CN(CCC=C(c1ccccc1)c1ccccc1)C(CCN)C(=O)NCc1ccccc1Cl (stereo unspecified) | – | – | – | – | IC50 (GABA transporter 3): 10 µM
11 | Cc1ccc(CNC(=O)C(CC(C)O)N(C)CCC=C(c2sccc2C)c2sccc2C)cc1 (stereo in doubt) [listing 1 of 2 here] | 7.08 | – | 25.1 | 6.15 | –
12 | Cc1ccsc1C(=CCCN(C)[C@H](CO)C(=O)NCc1ccc(Cl)cc1)c1sccc1C | – | – | 20.4 | – | Ki [7]: 18.6 µM
13 | Cc1ccc(CNC(=O)C(CC(C)O)N(C)CCC=C(c2sccc2C)c2sccc2C)cc1 (racemic) [listing 1 of 2 here] | 5.5 | – | 12.3 | – | –
14 | Cc1ccc(CNC(=O)C(CC(C)O)N(C)CCC=C(c2sccc2C)c2sccc2C)cc1 (racemic) [listing 2 of 2 here] | – | 79 | – | – | –
15 | Cc1ccc(CNC(=O)C(CCO)N(C)CCC=C(c2sccc2C)c2sccc2C)cc1 (stereo unspecified) | 7.08 | 58 | 12.9 | 6.2 | –
16 | Cc1ccsc1C(=CCCN(C)C(CCO)C(=O)NCc1ccccc1)c1sccc1C (stereo unspecified) | 10.2 | 60 | 15.8 | 5.71 | –
17 | COc1ccc(C(OCCN2CCC[C@@H](C(=O)O)C2)(c2ccc(OC)cc2)c2ccc(OC)cc2C)cc1 | – | – | – | – | IC50 [1]: 64.6 µM; IC50 (GABA transporter 4 [2]): 1.66 µM; IC50 (GABA transporter 3): 14.1 µM
18 | Cc1ccsc1C(=CCCN(C)C(CC(C)O)C(=O)NCc1ccccc1Cl)c1sccc1C (racemic; form 2) [listing 1 of 2 here] | – | 88 | – | – | residual activity [8]: 47%
19 | Cc1ccsc1C(=CCCN(C)C(CC(C)O)C(=O)NCc1ccccc1Cl)c1sccc1C (racemic; form 1) [listing 1 of 2 here] | – | 85 | – | – | residual activity [8]: 51%
20 | Cc1ccsc1C(=CCCN(C)C(CO)C(=O)NCc1ccc(C(F)(F)F)cc1)c1sccc1C (stereo unspecified) | 17 | 92 | 13.5 | – | –
21 | Cc1ccsc1C(=CCCN(C)[C@@H]1CCc2onc(O)c2C1)c1sccc1C | – | – | – | – | IC50 [1]: 7.08 µM; IC50 (GABA transporter 4 [2]): > 302 µM; IC50 (GABA transporter 3): > 302 µM
22 | Cc1ccsc1C(=CCCN(C)C(CCO)C(=O)NC(C)c1ccccc1)c1sccc1C (stereo unspecified) | 13.8 | 68 | 30.2 | 6.1 | –
23 | Cc1ccsc1C(=CCCN(C)C(CCN)C(=O)NCc1ccc(F)cc1)c1sccc1C (stereo unspecified) | 7.59 | – | 11.7 | 6.45 | Ki [7]: 21.9 µM

Row | Structure (SMILES) | IC50 (GABA transporter 4 [3]) [µM] | residual activity [4] [%] | IC50 [5] [µM] | logP ([6]; read-out: logP) | also measured
24 | Cc1ccsc1C(=CCCN(C)C(CC(C)O)C(=O)NCc1ccccc1)c1sccc1C (racemic; form 2) [listing 1 of 2 here] | 18.6 | – | 23.4 | – | logP [6]: 6.22
25 | Cc1ccsc1C(=CCCN(C)C(CC(C)O)C(=O)NCc1ccc(Cl)cc1)c1sccc1C (stereo in doubt) [listing 1 of 2 here] | – | 90 | – | – | residual activity [8]: 63%
26 | Cc1ccsc1C(=CCCN(C)C(CC(C)O)C(=O)NCc1ccc(Cl)cc1)c1sccc1C (stereo in doubt) [listing 2 of 2 here] | 28.8 | – | – | 5.99 | –
27 | Cc1ccsc1C(=CCCN(C)C(CCN)C(=O)NCc1ccc(Cl)cc1)c1sccc1C (stereo unspecified) | 8.13 | – | 9.33 | 5.85 | Ki [7]: 20 µM
28 | Cc1ccsc1C(=CCCN(C)C(CC(C)O)C(=O)NCc1ccc(Cl)cc1)c1sccc1C (mixture of isomers) [listing 1 of 2 here] | – | 91 | – | – | –
29 | Cc1ccsc1C(=CCCN(C)C(CC(C)O)C(=O)NCc1ccc(F)cc1)c1sccc1C (racemic; form 1) [listing 1 of 2 here] | 17.8 | – | 66.1 | 5.51 | –
30 | Cc1ccsc1C(=CCCN(C)C(CC(C)O)C(=O)NCc1ccccc1)c1sccc1C (racemic; form 2) [listing 2 of 2 here] | – | 59 | – | – | –
31 | Cc1ccsc1C(=CCCN(C)C(CC(C)O)C(=O)NCc1ccc(F)cc1)c1sccc1C (racemic; form 2) [listing 1 of 2 here] | – | 70 | – | – | –
32 | Cc1ccsc1C(=CCCN(C)C(CC(C)O)C(=O)NCc1ccc(F)cc1)c1sccc1C (racemic; form 1) [listing 2 of 2 here] | – | 78 | – | – | –
33 | NCC(O)C(=O)O (stereo unspecified) | 5.01 | – | 2510 | – | –
34 | Cc1ccsc1C(=CCCN(C)[C@H]1CCc2onc(O)c2C1)c1sccc1C | – | – | – | – | IC50 [1]: 7.08 µM; IC50 (GABA transporter 4 [2]): > 302 µM; IC50 (GABA transporter 3): > 302 µM
35 | Cc1ccsc1C(=CCCN(C)[C@H](CCO)C(=O)NCc1ccccc1Cl)c1sccc1C | – | – | 13.8 | – | Ki [7]: 25.7 µM
36 | Cc1ccc(CNC(=O)C(CC(C)O)N(C)CCC=C(c2sccc2C)c2sccc2C)cc1 (stereo in doubt) [listing 2 of 2 here] | – | 72 | – | – | –
37 | Cc1ccsc1C(=CCCN(C)C(CCO)C(=O)NCc1ccc(F)cc1F)c1sccc1C (stereo unspecified) | 8.71 | 71 | 12.3 | 6.37 | –
38 | Cc1ccsc1C(=CCCN(C)C(CC(C)O)C(=O)NCc1ccc(Cl)cc1)c1sccc1C (mixture of isomers) [listing 2 of 2 here] | 13.2 | – | 57.5 | – | logP [6]: 6.77
39 | Cc1ccsc1C(=CCCN(C)[C@@H](CO)C(=O)NCc1ccc(Cl)cc1)c1sccc1C | – | – | – | – | Ki [7]: 87.1 µM
40 | Cc1ccsc1C(=CCCN(C)C(CC(C)O)C(=O)NCc1ccc(F)cc1)c1sccc1C (racemic; form 2) [listing 2 of 2 here] | 29.5 | – | 85.1 | – | –
41 | Cc1ccsc1C(=CCCN(C)C1CCc2onc(O)c2C1)c1sccc1C (stereo unspecified) | > 302 | – | 7.08 | – | –
42 | Cc1ccsc1C(=CCCN(C)C(CC(C)O)C(=O)NCc1ccccc1Cl)c1sccc1C (racemic; form 2) [listing 2 of 2 here] | – | – | – | – | pIC50 (GABA transporter 4 [3]; hek293): 5.02; logP [6]: 5.67
43 | Cc1ccsc1C(=CCCN(C)C(CC(C)O)C(=O)NCc1ccccc1Cl)c1sccc1C (racemic; form 1) [listing 2 of 2 here] | 9.55 | – | – | 5.95 | –
44 | Cc1ccsc1C(=CCCN(C)C(CC(C)O)C(=O)NCc1ccccc1)c1sccc1C (racemic; form 1) [listing 2 of 2 here] | – | 82 | – | – | –
45 | O=C(O)C1=CCCN(CCO/N=C/c2ccccc2-c2ccc(Cl)cc2Cl)C1 | 85.1 | – | – | – | –
